Active and inactive are the calls of the source. No cut-off for these calls is given here.
Key:
HCT-116 [1] = assay: Induction of cell cycle arrest in human HCT116 cells assessed as accumulation at S phase at 15 uM after 48 hrs by propidium iodide staining-based flow cytometric analysis in presence of RNase A (reference value: 16.2%); type: functional
HCT-116 [2] = assay: Induction of apoptosis in human HCT116 cells assessed as late apoptotic cells at 7.5 uM after 48 hrs by annexin V-FITC/propidium iodide staining-based flow cytometric analysis (reference value: 5.2%); type: functional
HCT-116 [3] = assay: Induction of apoptosis in human HCT116 cells assessed as early apoptotic cells at 7.5 uM after 48 hrs by annexin V-FITC/propidium iodide staining-based flow cytometric analysis (reference value: 1.6%); type: functional
HCT-116 [4] = assay: Induction of apoptosis in human HCT116 cells assessed as late apoptotic cells at 30 uM after 48 hrs by annexin V-FITC/propidium iodide staining-based flow cytometric analysis (reference value: 5.2%); type: functional
HCT-116 [5] = assay: Induction of reactive oxygen species in human HCT116 cells at 7.5 uM after 48 hrs by DCFH-DA staining-based flow cytometric analysis (reference value: 5.1%); type: functional
HCT-116 [6] = assay: Induction of apoptosis in human HCT116 cells assessed as early apoptotic cells at 30 uM after 48 hrs by annexin V-FITC/propidium iodide staining-based flow cytometric analysis in presence of NAC (reference value: 1.1%); type: functional
HCT-116 [7] = assay: Induction of apoptosis in human HCT116 cells assessed as cleaved caspase 8 level at 30 uM up to 24 hrs by Western blot analysis in presence of NAC; type: functional, cell-based
HCT-116 [8] = assay: Induction of cell cycle arrest in human HCT116 cells assessed as accumulation at G0/G1 phase at 30 uM after 24 hrs by propidium iodide staining-based flow cytometric analysis in presence of RNase A (reference value: 64.6%); type: functional
[9] = Upregulation of phosphorylated H2A.X expression at Ser139 in human HCT116 cells at 7.5 to 30 uM after 24 hrs by Western blot analysis; type: functional, cell-based; settings: HCT-116
[10] = Upregulation of phosphorylated ATR expression in human HCT116 cells at 1 hr by Western blot analysis; type: functional, cell-based; settings: HCT-116
[11] = Downregulation of phosphorylated ATR expression in human HCT116 cells at 30 uM after 1 hr by Western blot analysis; type: functional, cell-based; settings: HCT-116, TDE = time-dependent effect
Method in brief: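 HCT116 cells exposed for 1 h in complete medium; RIPA lysates quantified by BCA, equal protein separated on 8–13% SDS-PAGE, transferred to PVDF, probed with primary antibodies overnight at 4 °C and HRP secondaries, chemiluminescence read-out.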

[12] = Upregulation of p53 expression in human HCT116 cells at 7.5 to 30 uM after 24 hrs by Western blot analysis; type: functional, cell-based; settings: HCT-116
[13] = target: T1, Serine-protein kinase ATM/ATR (Homo sapiens) (UniProt Q13315+Q13535); assay: Activation of ATM/ATR in human HCT116 cells assessed as increase in Chk1 phosphorylation at S345 at 7.5 to 30 uM after 24 hrs by Western blot analysis; type: cell-based; settings: HCT-116
Method in brief: (§1)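 HCT116 cells exposed 24 h in complete medium; lysed in RIPA buffer (pH 8.0), protein by BCA, equal loads run on 8–13% SDS-PAGE, PVDF transfer, blocked in 5% BSA/TBST, primary antibodies overnight at 4 °C, HRP secondaries 2 h RT, ECL detection; β-actin as loading control.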

[14] = target: T1, Serine-protein kinase ATM/ATR (Homo sapiens); assay: Activation of ATM/ATR in human HCT116 cells assessed as increase in Chk2 phosphorylation at Thr68 at 7.5 to 30 uM after 24 hrs by Western blot analysis; type: cell-based; settings: HCT-116; method in brief: as §1
[15] = Antiproliferative activity against p53-null human HCT116 cells assessed as cell viability after 72 hrs by SRB assay; type: functional, cell-based; settings: HCT-116, 72 h
Method in brief: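 p53 wild-type and p53-null HCT116 cells in 96-well plates treated 72 h; SRB assay (TCA fix, SRB stain, Tris pH 10.0 solubilisation, A515); viability vs solvent control, IC50 by nonlinear regression.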

[16] = target: Cyclin-dependent kinase inhibitor 1B/S-phase kinase-associated protein 2 (Homo sapiens) (UniProt Q13309+P46527); assay: Inhibition of Skp2/p27 protein interaction in human HCT116 cells after 24 hrs by immunoprecipitation assay; type: cell-based; settings: HCT-116
Cyclin-dependent kinase inhibitor 1B/S-phase kinase-associated protein 2 (Homo sapiens), sequence (P46527 whole entry, looked up): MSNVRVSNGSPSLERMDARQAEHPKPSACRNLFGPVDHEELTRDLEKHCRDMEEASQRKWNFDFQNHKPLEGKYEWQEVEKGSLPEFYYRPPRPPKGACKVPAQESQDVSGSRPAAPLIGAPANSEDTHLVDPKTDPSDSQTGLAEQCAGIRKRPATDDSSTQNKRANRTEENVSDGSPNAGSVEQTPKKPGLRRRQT
Cyclin-dependent kinase inhibitor 1B/S-phase kinase-associated protein 2 (Homo sapiens), sequence (Q13309 whole entry, looked up): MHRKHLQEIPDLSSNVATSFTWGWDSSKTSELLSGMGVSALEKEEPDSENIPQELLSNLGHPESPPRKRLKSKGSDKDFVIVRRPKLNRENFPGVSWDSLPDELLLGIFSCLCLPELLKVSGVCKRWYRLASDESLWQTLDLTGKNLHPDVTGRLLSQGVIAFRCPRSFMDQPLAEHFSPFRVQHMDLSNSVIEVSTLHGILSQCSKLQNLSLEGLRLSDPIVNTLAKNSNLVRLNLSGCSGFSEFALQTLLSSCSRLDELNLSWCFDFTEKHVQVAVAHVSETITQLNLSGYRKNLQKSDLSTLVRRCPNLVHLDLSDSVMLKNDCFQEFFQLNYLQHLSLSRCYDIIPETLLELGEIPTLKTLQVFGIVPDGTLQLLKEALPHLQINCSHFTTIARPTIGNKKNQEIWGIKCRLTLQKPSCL
Method in brief: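 Protein measured by Bradford. Equal protein incubated with Protein G sepharose and the capture antibody (anti-p53, anti-Cul-1 or anti-Skp2) overnight at 4 °C. Bead eluates boiled in Laemmli/2-mercaptoethanol and analysed by Western blot.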

HCT-116 [17] = assay: Induction of cell cycle arrest in human HCT116 cells assessed as accumulation at S phase at 7.5 uM after 48 hrs by propidium iodide staining-based flow cytometric analysis in presence of RNase A (reference value: 16.2%); type: functional
K562 = assay: Antiproliferative activity against human K562 cells after 24 to 72 hrs by SRB assay; type: functional, cell-based
Method in brief: (§2)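 Cells grown in 96-well plates (RPMI 1640; MRC-5 in MEM, 10% FBS, antibiotics) with compound […]; fixed in 10% TCA 30 min at 4 °C, stained 0.4% SRB in 1% acetic acid 1 h, dye dissolved in 10 mM Tris pH 10.0, A515 read; viability as % of solvent control, IC50 by nonlinear regression; mean of three independent experiments.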

[18] = (§3) Antiproliferative activity against human HCT116 cells after 24 to 72 hrs by SRB assay; type: functional, cell-based; settings: HCT-116; method in brief: as §2
HCT-116 [19] = assay: as §3; type: functional, cell-based; method in brief: as §2
MRC5 = assay: Cytotoxicity against human MRC5 cells after 24 to 72 hrs by SRB assay; type: cell-based; method in brief: as §2
Mus musculus [20] = assay: Upregulation of p27 in human HCT116 cells xenografted in nude mouse at 5 to 10 mg/kg, ip administered 3 times per week measured on day 41 by H and E staining-based phase contrast microscopic analysis; type: functional, organism-based; settings: HCT-116
Method in brief: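 Tumors excised from the xenograft study (ip 5 or 10 mg/kg three times weekly, day 41) were formalin-fixed and paraffin-embedded. Sections were probed with antibody, detected by LSAB/HRP, counterstained with H&E and photographed under an inverted phase-contrast microscope.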

Mus musculus [21] = assay: Downregulation of Ki-67 in human HCT116 cells xenografted in nude mouse at 5 to 10 mg/kg, ip administered 3 times per week measured on day 41 by […]; type: functional, organism-based; settings: HCT-116
Method in brief: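 Formalin-fixed, paraffin-embedded xenograft sections (mice dosed ip three times weekly) probed with antibodies, detected by LSAB/HRP, counterstained with H&E, imaged by inverted phase-contrast microscopy.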

HCT-116 [22] = assay: Induction of cell cycle arrest in human HCT116 cells assessed as accumulation at G0/G1 phase at 7.5 uM after 24 hrs by propidium iodide staining-based flow cytometric analysis in presence of RNase A (reference value: 64.6%); type: functional
HCT-116 [23] = assay: Induction of cell cycle arrest in human HCT116 cells assessed as accumulation at S phase at 7.5 uM after 24 hrs by propidium iodide staining-based flow cytometric analysis in presence of RNase A (reference value: 13.4%); type: functional
HCT-116 [24] = assay: Induction of cell cycle arrest in human HCT116 cells assessed as accumulation at S phase at 15 uM after 24 hrs by propidium iodide staining-based flow cytometric analysis in presence of RNase A (reference value: 13.4%); type: functional

Compound: O=C/C=C/c1ccc2c(c1)O[C@@H](CO)[C@H](c1ccc(O)c(O)c1)O2 [AMERICANIN A]
- Activity (HCT-116 [1]): 8.2%
- Activity (HCT-116 [2]): 10.4%
- Activity (HCT-116 [3]): 3%
- Activity (HCT-116 [4]): 18.9%
- Activity (HCT-116 [5]): 5.2%
- Activity (HCT-116 [6]): 2.7%
- Activity (HCT-116 [7]): inactive
- Activity (HCT-116 [8]): 39%
- Activity [9]: Active
- Activity [10]: Dose-dependent effect
- Activity [11]: tde
- Activity [12]: Active
- Activity [13]: Dose-dependent effect
- Activity [14]: Dose-dependent effect
- IC50 [15]: 7.8 µM
- inhibition [16]: inactive
- Activity (HCT-116 [17]): 13.5%
- IC50 (K562): 12.9 µM
- IC50 [18]: 7.6 µM
- Activity (HCT-116 [19]): Dose-dependent effect
- IC50 (MRC5): > 100 µM
- Activity (Mus musculus [20]): Active
- Activity (Mus musculus [21]): Active
- Activity (HCT-116 [22]): 55.4%
- Activity (HCT-116 [23]): 15.6%
- Activity (HCT-116 [24]): 17.9%

From ChEMBL document CHEMBL3758106, “Antitumor Activity of Americanin A Isolated from the Seeds of Phytolacca americana by Regulating the ATM/ATR Signaling Pathway and the Skp2-p27 Axis in Human Colon Cancer Cells” (J Nat Prod, 2015)
